Data: ChEMBL document CHEMBL3352487, “Synthesis, antibacterial activity, and biological evaluation of formyl hydroxyamino derivatives as novel potent peptide deformylase inhibitors against drug-resistant bacteria” (Eur J Med Chem, 2014)
≈ marks a conversion by molar mass, not a printed value.

Tests used:
[1] = tested on: Staphylococcus aureus; assay: Antimicrobial activity against Staphylococcus aureus MRSA08-12 in peritonitis mouse model assessed as mortality of host at 2.5 mg/kg, iv as single dose relative to control; type: functional
How it was run: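 KM outbred mice (20–25 g) inoculated intraperitoneally with a 90-to-100%-lethal dose (5 × 10^7 CFU/mL) of MRSA08-12 in 0.5 mL brain heart infusion broth with 5% mucin. Single i.v. dose in 20% DMSO, 0.1 mL; doses 1.25–20 mg/kg, 10 mice per dose. Cumulative mortality tracked daily for 14 days; ED50 by Bliss's method.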

[2] = tested on: Staphylococcus aureus; assay: Antimicrobial activity against Staphylococcus aureus MRSA08-12 in peritonitis mouse model assessed as mortality of host at 1.25 mg/kg, iv as single dose relative to control; type: functional
How it was run: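 Outbred KM mice (20–25 g) infected i.p. with a 90–100% lethal dose (5 × 10^7 CFU/mL) in 0.5 mL brain heart infusion broth with 5% mucin. Single i.v. dose of 1.25–20 mg/kg in 20% DMSO, 0.1 mL. Ten mice per dose; daily monitoring for 14 days; ED50 from cumulative mortality by Bliss's method.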

[3] = molecular target: T1, hERG (KCNH2) (Homo sapiens, UniProt Q12809); assay: Inhibition of human ERG at 1 uM
T1 sequence (Q12809 whole entry): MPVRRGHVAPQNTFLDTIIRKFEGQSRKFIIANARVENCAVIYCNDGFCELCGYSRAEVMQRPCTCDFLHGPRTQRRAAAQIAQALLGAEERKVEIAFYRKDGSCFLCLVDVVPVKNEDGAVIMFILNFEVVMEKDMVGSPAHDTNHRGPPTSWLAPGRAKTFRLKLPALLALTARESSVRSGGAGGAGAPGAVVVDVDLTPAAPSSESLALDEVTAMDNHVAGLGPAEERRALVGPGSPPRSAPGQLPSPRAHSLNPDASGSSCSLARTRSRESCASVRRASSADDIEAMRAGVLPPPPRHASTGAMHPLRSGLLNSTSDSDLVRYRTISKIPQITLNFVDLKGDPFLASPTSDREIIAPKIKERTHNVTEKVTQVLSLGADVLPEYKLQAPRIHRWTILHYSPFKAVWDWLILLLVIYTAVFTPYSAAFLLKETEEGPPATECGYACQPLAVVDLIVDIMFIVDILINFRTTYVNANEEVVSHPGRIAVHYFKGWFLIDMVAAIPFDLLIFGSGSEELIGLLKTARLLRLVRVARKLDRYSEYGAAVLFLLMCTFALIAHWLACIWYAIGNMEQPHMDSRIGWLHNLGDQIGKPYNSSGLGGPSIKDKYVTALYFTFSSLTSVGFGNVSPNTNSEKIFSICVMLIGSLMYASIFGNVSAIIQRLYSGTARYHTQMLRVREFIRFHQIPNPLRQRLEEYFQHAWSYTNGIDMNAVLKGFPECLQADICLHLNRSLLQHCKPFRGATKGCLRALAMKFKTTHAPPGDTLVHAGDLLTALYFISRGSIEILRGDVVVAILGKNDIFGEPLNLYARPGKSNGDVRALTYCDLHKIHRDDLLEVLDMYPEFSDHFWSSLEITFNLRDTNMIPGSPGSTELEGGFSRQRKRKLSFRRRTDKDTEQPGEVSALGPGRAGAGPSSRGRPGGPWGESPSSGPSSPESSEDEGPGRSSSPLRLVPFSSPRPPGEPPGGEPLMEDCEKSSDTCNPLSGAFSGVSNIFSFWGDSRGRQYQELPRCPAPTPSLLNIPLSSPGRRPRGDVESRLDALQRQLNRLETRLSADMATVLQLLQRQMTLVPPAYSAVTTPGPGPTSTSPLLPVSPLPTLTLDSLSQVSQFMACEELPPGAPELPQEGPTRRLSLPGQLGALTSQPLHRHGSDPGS

[4] = tested on: Mus musculus; assay: Acute toxicity in KM mouse assessed as heart abnormality at 250 mg/kg, iv measured for 14 days by necropsy; type: organism-based; design: dose 250 mg/kg, route intravenous; conditions: in vivo, 336 h
How it was run: (§1)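 Outbred KM mice (SPF, 20–25 g; nine male, ten female) given a single tail-vein injection of 100 or 250 mg/kg in PBS pH 6.5 with 20% DMSO over about 60 s. Behaviour, weight, coat colour, anal temperature, food and water intake, and urine and stool weight followed for 14 days. On day 14, gross necropsy of skin, lungs, heart, liver, kidneys and spleen.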

[5] = tested on: Mus musculus; assay: Acute toxicity in KM mouse assessed as kidney abnormality at 250 mg/kg, iv measured for 14 days by necropsy; type: organism-based; design: dose 250 mg/kg, route intravenous; conditions: in vivo, 336 h; how it was run: as §1
[6] = Acute toxicity in iv dosed KM mouse measured for 14 days; type: organism-based; conditions: in vivo
How it was run: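 Outbred KM mice (SPF, 20–25 g; nine male, ten female) given a single tail-vein i.v. dose of 100 or 250 mg/kg, formulated in PBS pH 6.5 containing 20% DMSO. Behaviour, weight, coat, anal temperature, food and water intake, and excreta monitored daily for 14 days, then necropsy.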

[7] = tested on: Staphylococcus aureus; assay: Antimicrobial activity against Staphylococcus aureus after 24 hrs by broth microdilution method; type: functional
How it was run: (§2)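 Broth microdilution following NCCLS M7-A4; ATCC strains and clinical isolates from a provincial hospital.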

[8] = tested on: Staphylococcus aureus; assay: Antimicrobial activity against methicillin-susceptible Staphylococcus aureus after 24 hrs by broth microdilution method; type: functional; how it was run: as §2
[9] = tested on: Escherichia coli; assay: Antimicrobial activity against Escherichia coli isolate 2 after 24 hrs by broth microdilution method; type: functional; conditions: isolate 2, 24 h; how it was run: as §2
[10] = tested on: Staphylococcus aureus; assay: Antimicrobial activity against Staphylococcus aureus WCUH29 after 24 hrs by broth microdilution method; type: functional; conditions: WCUH29, 24 h; how it was run: as §2
[11] = tested on: Enterococcus faecalis; assay: Antimicrobial activity against Enterococcus faecalis Isolate 1 after 24 hrs by broth microdilution method; type: functional; conditions: Isolate 1, 24 h; how it was run: as §2
[12] = tested on: Haemophilus influenzae; assay: Antimicrobial activity against Haemophilus influenzae Q1 after 24 hrs by broth microdilution method; type: functional; conditions: Q1, 24 h; how it was run: as §2
[13] = tested on: Haemophilus influenzae; assay: Antimicrobial activity against Haemophilus influenzae H128 after 24 hrs by broth microdilution method; type: functional; conditions: H128, 24 h; how it was run: as §2
[14] = tested on: Moraxella catarrhalis; assay: Antimicrobial activity against Moraxella catarrhalis 1502 after 24 hrs by broth microdilution method; type: functional; conditions: Moraxella catarrhalis, 1502, 24 h; how it was run: as §2
[15] = tested on: Streptococcus pneumoniae; assay: Antimicrobial activity against Streptococcus pneumoniae 1629 after 24 hrs by broth microdilution method; type: functional; conditions: Streptococcus pneumoniae, 1629, 24 h; how it was run: as §2
[16] = tested on: Streptococcus pyogenes; assay: Antimicrobial activity against Streptococcus pyogenes 1307006P after 24 hrs by broth microdilution method; type: functional; how it was run: as §2
[17] = tested on: Staphylococcus aureus; assay: Antimicrobial activity against Staphylococcus aureus ATCC 29213 after 24 hrs by broth microdilution method; type: functional; conditions: ATCC 29213, 24 h; how it was run: as §2
[18] = tested on: Staphylococcus aureus; assay: Antimicrobial activity against Staphylococcus aureus isolate A53 after 24 hrs by broth microdilution method; type: functional; conditions: isolate A53, 24 h
How it was run: (§3)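 Broth microdilution following NCCLS M7-A4, using ATCC strains and clinical isolates from a provincial hospital.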

[19] = tested on: Staphylococcus aureus; assay: Antimicrobial activity against Staphylococcus aureus isolate CARTER 37 after 24 hrs by broth microdilution method; type: functional; conditions: isolate CARTER 37, 24 h; how it was run: as §3
[20] = tested on: Staphylococcus aureus; assay: Antimicrobial activity against Staphylococcus aureus isolate Ealing 23 after 24 hrs by broth microdilution method; type: functional; conditions: isolate Ealing 23, 24 h; how it was run: as §3
[21] = tested on: Staphylococcus aureus; assay: Antimicrobial activity against Staphylococcus aureus isolate Ealing 32 after 24 hrs by broth microdilution method; type: functional; conditions: isolate Ealing 32, 24 h; how it was run: as §2
[22] = tested on: Staphylococcus aureus; assay: Antimicrobial activity against Staphylococcus aureus isolate F89 after 24 hrs by broth microdilution method; type: functional; conditions: isolate F89, 24 h; how it was run: as §2
[23] = tested on: Staphylococcus aureus; assay: Antimicrobial activity against Staphylococcus aureus isolate RUSSELL after 24 hrs by broth microdilution method; type: functional; how it was run: as §3
[24] = tested on: Staphylococcus aureus; assay: Antimicrobial activity against Staphylococcus aureus isolate SWEETING after 24 hrs by broth microdilution method; type: functional; how it was run: as §3
[25] = tested on: Staphylococcus aureus; assay: Antimicrobial activity against Staphylococcus aureus isolate CL 938 after 24 hrs by broth microdilution method; type: functional; conditions: isolate CL 938, 24 h; how it was run: as §2
[26] = tested on: Staphylococcus aureus; assay: Antimicrobial activity against Staphylococcus aureus isolate MN 1255 after 24 hrs by broth microdilution method; type: functional; conditions: isolate MN 1255, 24 h; how it was run: as §2
[27] = tested on: Staphylococcus aureus; assay: Antimicrobial activity against Staphylococcus aureus isolate OGA833 after 24 hrs by broth microdilution method; type: functional; conditions: isolate OGA833, 24 h; how it was run: as §2
[28] = tested on: Staphylococcus aureus; assay: Antimicrobial activity against Staphylococcus aureus isolate PAV 5 after 24 hrs by broth microdilution method; type: functional; conditions: isolate PAV 5, 24 h; how it was run: as §2
[29] = tested on: Staphylococcus aureus; assay: Antimicrobial activity against Staphylococcus aureus isolate RN1030 after 24 hrs by broth microdilution method; type: functional; conditions: isolate RN1030, 24 h; how it was run: as §3
[30] = tested on: Staphylococcus aureus; assay: Antimicrobial activity against Staphylococcus aureus isolate 68/8684 after 24 hrs by broth microdilution method; type: functional; conditions: isolate 68/8684, 24 h; how it was run: as §2
[31] = tested on: Staphylococcus aureus; assay: Antimicrobial activity against Staphylococcus aureus isolate 929035 after 24 hrs by broth microdilution method; type: functional; conditions: isolate 929035, 24 h; how it was run: as §2
[32] = tested on: Staphylococcus aureus; assay: Antimicrobial activity against Staphylococcus aureus isolate 934334 after 24 hrs by broth microdilution method; type: functional; conditions: isolate 934334, 24 h; how it was run: as §2
[33] = tested on: Staphylococcus aureus; assay: Antimicrobial activity against Staphylococcus aureus isolate 934387 after 24 hrs by broth microdilution method; type: functional; conditions: isolate 934387, 24 h; how it was run: as §3
[34] = tested on: Staphylococcus aureus; assay: Antimicrobial activity against Staphylococcus aureus isolate NEQAS 4158 after 24 hrs by broth microdilution method; type: functional; conditions: isolate NEQAS 4158, 24 h; how it was run: as §2
[35] = Half life in Sprague-Dawley rat at 5 mg/kg, iv; type: ADME, organism-based; design: dose 5 mg/kg, route intravenous; conditions: in vivo
[36] = AUC (0 to t) in Sprague-Dawley rat at 25 mg/kg, po; type: ADME, organism-based; design: dose 25 mg/kg, route oral; conditions: plasma
[37] = molecular target: T1, hERG (KCNH2); assay: Inhibition of human ERG at 10 uM
[38] = Solubility of the compound in artificial gastric juice measured every 2 hrs for 12 hrs by HPLC analysis; type: ADME; conditions: simulated gi fluid
[39] = Solubility of the compound in artificial intestinal juice measured every 2 hrs for 12 hrs by HPLC analysis; type: physicochemical; conditions: simulated gi fluid
[40] = Stability of the compound in artificial intestinal juice measured every 2 hrs for 12 hrs by HPLC analysis; type: physicochemical; conditions: simulated gi fluid

**Q.** With CCCC[C@H](CN(O)C=O)C(=O)N1CC=C[C@H]1C(=O)Nc1ccc(F)c[n+]1[O-] as the compound, how does the mortality at 2.5 mg/kg [1] read?
**A.** 80%

**Q.** What about the mortality at 1.25 mg/kg [2] of the same compound?
**A.** 100%

**Q.** And the inhibition at 1 µM [3]?
**A.** 4.55%

**Q.** What about the Activity [4] of the same compound?
**A.** Non-toxic

**Q.** And the Activity [5]?
**A.** Non-toxic

**Q.** And the LD50 at 336 h [6]?
**A.** > 250 mg/kg

**Q.** And the MIC [7]?
**A.** 0.5 µg/mL (≈ 1.27 µM)

**Q.** What about the MIC [8] of the same compound?
**A.** 1 µg/mL (≈ 2.54 µM)

**Q.** What about the MIC [9] of the same compound?
**A.** 64 µg/mL (≈ 162 µM)

**Q.** What about the MIC [10] of the same compound?
**A.** 0.125 µg/mL (≈ 0.317 µM)

**Q.** And the MIC [11]?
**A.** 4 µg/mL (≈ 10.1 µM)

**Q.** What about the MIC [12] of the same compound?
**A.** 1 µg/mL (≈ 2.54 µM)

**Q.** What about the MIC [13] of the same compound?
**A.** 2 µg/mL (≈ 5.07 µM)

**Q.** What about the MIC [14] of the same compound?
**A.** ≤ 0.06 µg/mL

**Q.** And the MIC [15]?
**A.** 1 µg/mL (≈ 2.54 µM)

**Q.** And the MIC [16]?
**A.** 2 µg/mL (≈ 5.07 µM)

**Q.** What about the MIC [17] of the same compound?
**A.** 1 µg/mL (≈ 2.54 µM)

**Q.** What about the MIC [18] of the same compound?
**A.** 0.5 µg/mL (≈ 1.27 µM)

**Q.** And the MIC [19]?
**A.** 0.5 µg/mL (≈ 1.27 µM)

**Q.** What about the MIC [20] of the same compound?
**A.** 0.5 µg/mL (≈ 1.27 µM)

**Q.** What about the MIC [21] of the same compound?
**A.** 0.25 µg/mL (≈ 0.634 µM)

**Q.** What about the MIC [22] of the same compound?
**A.** 1 µg/mL (≈ 2.54 µM)

**Q.** And the MIC [23]?
**A.** 0.5 µg/mL (≈ 1.27 µM)

**Q.** What about the MIC [24] of the same compound?
**A.** 0.125 µg/mL (≈ 0.317 µM)

**Q.** What about the MIC [25] of the same compound?
**A.** 1 µg/mL (≈ 2.54 µM)

**Q.** What about the MIC [26] of the same compound?
**A.** 0.25 µg/mL (≈ 0.634 µM)

**Q.** And the MIC [27]?
**A.** 0.5 µg/mL (≈ 1.27 µM)

**Q.** What about the MIC [28] of the same compound?
**A.** 1 µg/mL (≈ 2.54 µM)

**Q.** And the MIC [29]?
**A.** 0.5 µg/mL (≈ 1.27 µM)

**Q.** And the MIC [30]?
**A.** > 16 µg/mL

**Q.** And the MIC [31]?
**A.** 1 µg/mL (≈ 2.54 µM)

**Q.** What about the MIC [32] of the same compound?
**A.** 1 µg/mL (≈ 2.54 µM)

**Q.** What about the MIC [33] of the same compound?
**A.** 0.5 µg/mL (≈ 1.27 µM)

**Q.** And the MIC [34]?
**A.** 1 µg/mL (≈ 2.54 µM)

**Q.** What about the half-life [35] of the same compound?
**A.** 1.17 h

**Q.** What about the AUC(0-t) [36] of the same compound?
**A.** 3320 ng·h/mL

**Q.** And the inhibition at 10 µM [37]?
**A.** 6.71%

**Q.** And the solubility [38]?
**A.** soluble

**Q.** What about the solubility [39] of the same compound?
**A.** soluble

**Q.** What about the Stability [40] of the same compound?
**A.** Stable
